This is a sample that favours compounds with a hit; in the whole collection about 0.79% have one here.
p97 ATPase inh: human p97 ATPase inhibition. P55072. recombinant p97 ATPase, Kinase-Glo ATP luminescence, 3 h. inhibition, % at 8 µM. hit rate 0.42% among 220,000. AID 1481; in the data active means inhibition above about 15%;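 further: 0% = DMSO vehicle and 100% = wells lacking enzyme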
Redox H2O2 prof: compounds producing H2O2 with reducing agent – biochemical, NIH compound library profiling, artefact control for MLSCN library redox annotation, primary screen; AID 878; activation, % at 10 µM; DTT-dependent redox cycling H2O2, phenol red/HRP absorbance; 100% = 100 µM peroxide control, 0% = buffer; hit rate 0.03% among 200,000;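 active means activation of at least 50% relative to the plate's high and low controls in the primary single-dose screen; inactive means activation below 50%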;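 further: compound incubated with DTT at 0.8 mM final as the reducing agent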
TNAP inh hiacc: TNAP (human) inhibition, high acceptor. inhibition, % at 20 µM. hit rate 0.03% among 200,000. AID 1135. purified TNAP, CDP-star luminescence, 1 M DEA;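 active means over 50% inhibition of tissue-nonspecific alkaline phosphatase at 20 µM in the single-dose screen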;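 further: plate controls were DMSO wells for no effect and EDTA-quenched wells as full inhibition for full effect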
Target sequence (P05186 whole entry, looked up): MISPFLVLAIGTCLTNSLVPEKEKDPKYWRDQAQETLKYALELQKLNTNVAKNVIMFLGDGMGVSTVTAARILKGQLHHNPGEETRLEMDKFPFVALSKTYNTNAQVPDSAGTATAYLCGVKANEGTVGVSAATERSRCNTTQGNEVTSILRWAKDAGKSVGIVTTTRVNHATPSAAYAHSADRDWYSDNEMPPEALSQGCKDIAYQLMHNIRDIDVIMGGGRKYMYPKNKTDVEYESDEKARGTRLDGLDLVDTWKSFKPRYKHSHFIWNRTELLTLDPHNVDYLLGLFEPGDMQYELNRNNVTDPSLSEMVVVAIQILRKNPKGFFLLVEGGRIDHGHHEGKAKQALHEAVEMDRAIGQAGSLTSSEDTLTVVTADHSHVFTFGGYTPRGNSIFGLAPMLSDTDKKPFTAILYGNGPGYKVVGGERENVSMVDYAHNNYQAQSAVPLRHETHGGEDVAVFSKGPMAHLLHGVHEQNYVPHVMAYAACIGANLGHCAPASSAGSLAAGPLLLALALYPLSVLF
TNAP inh no acc: inhibitors of human TNAP without phosphate acceptor; P05186; purified TNAP, CDP-star luminescence, 30 min; inhibition, % at 20 µM; hit rate 0.26% among 200,000;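 active means tissue-nonspecific alkaline phosphatase inhibition above about 50% at 20 µM in the single-dose screen, limit read from the data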;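 further: 0% = DMSO negative control and 100% = EDTA positive control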
G6PDH counter: counter-screen for G6PDH assay hits: L. mesenteroides G6PDH inhibition; inhibition, % at 5 µM; Purified L. mesenteroides G6PDH, diaphorase/resazurin coupled fluorescence, 45 min; hit rate 0.12% among 200,000; in the data active means inhibition above about 50%
TNAP act hi DEA: increases human TNAP activity under high phosphate acceptor concentration. activation factor at 20 µM. AID 1136. 200,000 tested, under 10 active. purified TNAP, CDP-star luminescence, 1 M DEA, 30 min; stronger effect = higher value; 0 = EDTA background, 1 = DMSO-only activity. P05186;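 active means activation factor at least 2 at 20 µM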
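system = human TNAP | amount = enzyme diluted 1/800 final | reagent = 100 µM CDP-star substrate | signal = luminescent substrate turnover signal | dosing = one dose, 20 µM | benchmarks = EDTA negative control, DMSO positive control | measure = activation factor | timing = 30 min reaction, room temperature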
* = called active by the depositor; nt = no result shown.

SMILES	p97 ATPase inh	Redox H2O2 prof	TNAP inh hiacc	TNAP inh no acc	G6PDH counter	TNAP act hi DEA
Cc1ccc(NC(=S)NC(CO)C(O)c2ccc([N+](=O)[O-])cc2)cc1 (stereo not drawn)	3	-2	0	-13	-4	1
Cn1c(=O)cc(OCC(=O)Nc2ccccn2)c2ccccc21	-2	0	-4	-18	3	1
O=C(OCc1ccc(F)cc1)c1ccc2c(c1)-c1ccccc1C2=O	10	3	-2	-7	1	1
CN(C)CCCC(C)(O)C(C)(C)c1ccccc1 (stereo not drawn)	15*	0	-4	-2	1	1
Cc1ccc(C(=O)NC(=C(Cl)Cl)S(=O)(=O)c2ccc(C)cc2)cc1	11	0	0	-8	-4	1
Nc1nc(SCC(=O)Nc2ccc(S(N)(=O)=O)cc2)n[nH]1	7	0	2	64*	7	1
O=S(=O)(Nc1cc(Sc2ncn[nH]2)c(O)c2ccccc12)c1ccccc1	29*	19	3	15	54*	1
COc1ccc(S(=O)(=O)Nc2cccnc2)cc1	4	nt	nt	nt	nt	nt
O=C1OC2(CCCCC2)OC(=O)C1=CNc1ccc2c(c1)OCO2	-3	-4	-1	3	14	1
Nc1nc(SCC(=O)N2CCc3ccccc32)[nH]c(=O)c1-c1ccccc1	10	2	-9	66*	-3	1.1
O=C(/C=C/c1ccc(O)c(O)c1)c1ccc(S(=O)(=O)N2CCCCCC2)cc1	5	1	43	57*	6	0.6
O=S1(=O)N=C(Nc2nncs2)c2ccccc21	2	-1	9	61*	5	0.9
FC(F)(F)c1nnc2c(Sc3ccccc3)nc3ccccc3n12	8	3	-3	-4	-20	1
CCN(CC)c1ccc(N=Nc2nn(C)c(C)c2[N+](=O)[O-])cc1	-4	0	56*	37	10	0.4
Cc1ccc(NC(=O)/C(Cl)=C/c2ccccc2)cc1C	-5	0	1	-7	-14	1
COc1ccccc1-c1nc2s/c(=C\c3cccs3)c(=O)n2n1	7	-3	3	46	-4	1
CCCCNC(=O)CCCn1c(=S)[nH]c2cc3c(cc2c1=O)OCO3	17*	-1	-3	-14	2	1
CC1CCCC(NC(=O)CSc2ccc(F)cc2)C1C (stereo not drawn)	-2	0	-8	-15	15	1.1
COc1cc(C(=O)Nc2nc(OC)c(-c3ccccc3)c(OC)n2)cc(OC)c1OC	4	-2	-4	-8	0	1
Oc1ccccc1CNc1cccc2cccnc12	-2	1	8	-6	52*	0.9
NNC(=O)c1cc(-c2ccco2)[nH]n1	-5	0	1	75*	2	1
COc1ccc(N/C=C2\CCc3ccccc3C2=O)cc1	-9	-1	9	4	62*	0.9
CC(C)(C)Sc1ccccc1S(=O)(=O)C(C)(C)C	-3	nt	nt	nt	nt	nt
COc1cccc(NC(=O)C(=O)NCCc2ccc(F)cc2)c1	-4	nt	nt	nt	nt	nt
Nc1nc(Cl)cc(N2CCC(c3cc(-c4ccc(Cl)cc4Cl)n[nH]3)CC2)n1	-4	12	-1	56*	5	1
SMILES	p97 ATPase inh	Redox H2O2 prof	TNAP inh hiacc	TNAP inh no acc	G6PDH counter	TNAP act hi DEA
Nc1ccccc1SCc1cn2ccccc2n1	3	1	-6	-13	-9	1.1
Cc1cc(NS(=O)(=O)c2ccccc2)c(C)c(Cl)c1O	nt	nt	-3	-7	-1	1
Oc1c(Br)cc(Br)cc1C=NCc1ccc(F)cc1	7	-1	-3	12	31	1
CCN(CC)c1nc(SCC(=O)O)nc(N(CC)CC)n1	15*	1	0	-8	-8	1
CCCC[n+]1ccn(C2=C([O-])c3ccccc3C(=O)/C2=N\S(=O)(=O)c2ccccc2)c1	7	0	8	7	56*	0.9
CCc1cccc(CC)c1NC(=S)NCc1nc2ccccc2[nH]1	1	-1	-4	-74	0	1

Screening results from PubChem BioAssay.
